# Source: PubChem (Johns Hopkins Ion Channel Center)
# MrgX1 PAM = human MrgX1 positive allosteric modulation, primary screen; Q96LB2; MrgX1-HEK293, Fluo-4 calcium flux, FDSS; hits give high values; B-score at 10 µM; 0.63% of 310,000 active;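 active means plate-corrected calcium response at least 3 library SD above typical, normal starting fluorescence, not activating the receptor alone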;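 further: compound read alongside a low EC10 to EC30 dose of BAM8-22 agonist; peak minus trough fluorescence over baseline measured at the second addition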
# MrgX1 ag = human MrgX1 receptor agonism, primary screen; Q96LB2; MrgX1-HEK293 cells, Fluo-4 calcium fluorescence, agonist mode; hits give high values; B-score at 10 µM; 0.44% of 310,000 active; AID 588627;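 active means calcium response B-score plate-corrected fluorescence ratio at least 3 library SD, with starting fluorescence B-score inside 5 SD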
#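 Material: HEK293 cells stably expressing human MrgX1 receptor | Quantity: 15,000 cells per well | Times: Cells plated overnight, dye loaded 0.5 h 37 °C, 0.5 h room temperature | Measured by: Kinetic Fluo-4 NW fluorescence of intracellular calcium | Control set: Positive and negative controls per plate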
# RGS4 act = RGS4 potentiation or activation. HEK293 M3R/inducible RGS4, carbachol calcium flux Fluo4; hits give low values. B-score at 10 µM. 0.92% of 310,000 active. AID 463111;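 active means B-score of the integrated calcium signal more than 4 SD below the library mean, with starting fluorescence not abnormally high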;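 further: negative B-score means reduced calcium response which marks RGS4 activation or potentiation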
#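 Also added: carbachol at ECmax as muscarinic agonist stimulus; Assay system: HEK293 cells with stable M3R and inducible RGS4; Timing: overnight RGS4 induction, 30 min dye load 37 °C, 20 min compound RT; Measured by: Fluo4-AM (2 µM) calcium-flux fluorescence, kinetic read.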
# RGS4 block = human RGS4 inhibition | B-score at 10 µM | 0.45% of 310,000 active | AID 463165 | HEK293 M3R/RGS4 inducible, Fluo-4 calcium flux; hits give high values; triggered by carbachol at its EC20 | P49798;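 active means B-score, a plate-corrected calcium signal, over three deviations above library mean, with baseline fluorescence within five deviations of library mean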;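 further: RGS4 expression induced by doxycycline in cells with stable M3 receptor; B-score is computed from the integrated fluorescence ratio over baseline after carbachol; higher B-score means a larger calcium signal and so more RGS4 inhibition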
# Target sequence (P49798 whole entry, looked up): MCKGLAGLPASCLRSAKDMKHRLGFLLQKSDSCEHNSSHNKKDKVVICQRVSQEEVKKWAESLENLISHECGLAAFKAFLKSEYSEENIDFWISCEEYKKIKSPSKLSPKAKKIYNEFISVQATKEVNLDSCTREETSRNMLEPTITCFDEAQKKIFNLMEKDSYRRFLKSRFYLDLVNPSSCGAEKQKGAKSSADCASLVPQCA
# Kir21 inh = Kir2.1 (mouse) channel inhibition | HEK293-Kir2.1, FluxOR thallium flux fluorescence; hits give low values | 0.85% of 310,000 active | B-score at 10 µM | AID 1672 | P35561;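 active means fluorescence ratio B-score at or below minus 3 SD of library scores, with starting-brightness B-score within 2 SD, cut at about -4.2 in these data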;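 further: channel flux triggered by added potassium and thallium sulfate stimulus; B-score of peak minus minimum fluorescence over baseline after thallium stimulus; more negative B-score means stronger Kir2.1 block with less thallium influx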
# Target sequence (P35561 whole entry, looked up): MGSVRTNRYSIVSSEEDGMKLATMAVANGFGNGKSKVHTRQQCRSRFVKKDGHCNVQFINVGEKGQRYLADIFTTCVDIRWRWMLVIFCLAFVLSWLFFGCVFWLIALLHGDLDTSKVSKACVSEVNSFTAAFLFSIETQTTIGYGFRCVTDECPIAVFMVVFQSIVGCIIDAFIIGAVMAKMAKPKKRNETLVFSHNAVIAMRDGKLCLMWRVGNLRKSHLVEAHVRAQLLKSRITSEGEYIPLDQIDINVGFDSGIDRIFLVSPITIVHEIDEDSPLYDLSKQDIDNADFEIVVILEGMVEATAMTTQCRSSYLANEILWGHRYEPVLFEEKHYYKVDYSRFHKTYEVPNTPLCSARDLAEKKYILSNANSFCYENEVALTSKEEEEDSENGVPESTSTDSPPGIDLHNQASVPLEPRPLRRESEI
# MrgX1 antag = human MrgX1 receptor antagonism, primary screen; Q96LB2; MRGX1-HEK293 calcium flux, Fluo-4, BAM8-22 antagonism; hits give low values; B-score at 10 µM; 1.3% of 310,000 active; AID 588676;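 active means calcium-response B-score plate-corrected more than 3 library SD below zero, starting fluorescence within 5 deviations, no agonist response on first addition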;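 further: peak minus trough fluorescence over baseline after final BAM8-22 challenge near maximal dose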
# RGS4 block valid = validation of RGS4 inhibitors; shares compounds with RGS4 block; HEK293 M3R/RGS4, carbachol calcium Fluo-4 fluorescence; carbachol added at its EC20; 0 = buffer wells, 100 = carbachol control; calcium response, % at 10 µM; 65% of 1,700 active; AID 492999;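 active means duplicate-averaged calcium response above the buffer-only control mean plus 5 SD of those controls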;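 further: integrated fluorescence ratio F max minus min over baseline F0; higher response in RGS4-induced cells means RGS4 inhibition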
# M3R Ca ctr = checks RGS4 inhibitor effects in non-induced HEK293 M3R cells; shares compounds with RGS4 block; activity (percent), % at 10 µM; 20% of 1,900 active; carbachol calcium Fluo-4; submaximal (EC20) carbachol stimulus; buffer wells 0%, carbachol control wells 100%; call rule not given here;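 further: RGS4 induction absent so cells express M3R without RGS4; higher means more calcium signal and flags a non-specific hit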
# RGS4 inh ctr2 = second RGS4 inhibitor counter-screen in uninduced cells lacking carbachol; AID 493001; shares compounds with RGS4 block; calcium response (agonist-mode artifact), % at 10 µM; 22% of 1,900 active; HEK293 M3R/RGS4 non-induced, Fluo-4 calcium, no carbachol; normalised: buffer wells 0%, carbachol wells 100%;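 active means duplicate-averaged calcium rise in uninduced cells above buffer wells' mean plus 5 SD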
# * marks the source's active call; other numbers are inactive results; i = inactive; . = not tested or not shown. Only some compounds are listed: those with a hit (about 4.1% of all), similar ones and a draw of the others.
SMILES,MrgX1 PAM,MrgX1 ag,RGS4 act,RGS4 block,Kir21 inh,MrgX1 antag,RGS4 block valid,M3R Ca ctr,RGS4 inh ctr2
COC(=O)[C@@]1(Cc2ccc(OC)cc2)[C@H]2c3cc(C(=O)N4CCCC4)n(C[C@H](O)CO)c3C[C@H]2CN1C(=O)c1ccccc1,i,i,i,i,-0.43,i,.,.,.
CCCCCCCCCC(=O)NNC(=O)c1c(O)c2ccccc2n(CC)c1=O,i,i,i,i,-1.3,i,.,.,.
C=C1C(=O)[C@@]23[C@H](O)C[C@@H]4C(C)(C)CC[C@H](O)[C@@]4(C)[C@@H]2CC[C@@H]1[C@H]3O,i,i,i,4.94*,-3.11,i,i,i,i
O=c1[nH]c(NCCCO)nc2c1C1(CCCC1)Cc1ccccc1-2,i,i,i,7.28*,-1.61,i,31.0%*,i,29.5%*
CCOC(=O)C1CCN(C(C(=O)NC2CCCC2)c2ccc(C)cc2)CC1 (stereo unspecified),i,i,i,5.31*,-1.53,i,21.0%*,i,i
Cc1coc2cc3oc(=O)c(CCC(=O)NCCCn4ccnc4)c(C)c3cc12,i,i,i,i,-0.78,i,.,.,.
COc1ccc(C2/C(=C(/O)c3ccc4c(c3)CC(C)O4)C(=O)C(=O)N2CCN2CCOCC2)cc1 (stereo unspecified),i,i,i,i,0.79,i,.,.,.
O=C(CSc1ncnc2ccccc12)c1ccco1,i,i,i,i,-0.34,i,.,.,.
C=CCNC(=S)NNc1nc2c(c(=O)[nH]1)C1(CCCC1)Cc1ccccc1-2,i,i,i,9.83*,0.78,i,22.0%*,i,i
COCCCNC(=O)CN1C(=O)COc2ccc(S(=O)(=O)N3CCOCC3)cc21,i,i,i,i,-0.55,i,i,i,i
O=C(/C=C/c1ccc(Cl)cc1)N(c1ccccn1)C1CCCCC1,i,i,i,i,1.98,i,.,.,.
O=C(COC(=O)c1ccc(O)cc1O)N=c1sccn1Cc1ccccc1Cl,i,i,i,i,-1.9,i,.,.,.
COc1ccc(-c2csc(Nc3ccc(S(=O)(=O)Nc4cc(C)on4)cc3)n2)cc1,i,i,i,14.5*,0.75,i,30.5%*,36.5%*,i
CCC(=O)Nc1ncc2c(n1)CC(c1ccco1)CC2=O (stereo unspecified),i,i,i,i,-0.74,i,.,.,.
O=C(c1ccco1)N1CCN(c2ncnc3c(-c4ccc(Cl)cc4)nsc23)CC1,i,i,i,5.15*,0.39,i,i,i,i
O=C(C1=C(O)C(=O)N(Cc2ccco2)C1c1cccc([N+](=O)[O-])c1)c1ccco1 (stereo unspecified),i,i,i,i,-0.4,i,i,i,i
CC(=O)Oc1ccc(N2C(=O)c3cccc4c([N+](=O)[O-])ccc(c34)C2=O)cc1,i,i,i,i,0.53,i,.,.,.
O=c1[nH]c(NNC(=S)NC2CCCCC2)nc2c1C1(CCCC1)Cc1ccccc1-2,i,i,i,12.1*,-0.92,i,7.5%*,i,i
CCCCOc1ccc(/C=c2\sc3ncnn3c2=O)cc1,i,i,i,i,0.24,i,i,i,i
CC(O)CNCc1ccc(-c2ccccc2)cc1 (stereo unspecified),i,i,i,i,0.15,i,.,.,.
O=Cc1s/c(=N\S(=O)(=O)c2ccccc2)n(CCCCl)c1Cl,.,.,i,5.36*,-0.82,.,9.0%*,i,19.5%*
CCOC(=O)CN1C(=O)NC(C)(c2ccc(OC(F)F)cc2)C1=O (stereo unspecified),i,i,i,i,-0.06,i,.,.,.
Cc1cc(C(=O)CSc2nnnn2C)c(C)n1-c1ccc2c(c1)OCCO2,i,i,i,i,-0.06,i,.,.,.
CC(=O)CCS(=O)(=O)c1ccc(Oc2ccc(S(=O)(=O)CCC(C)=O)cc2)cc1,i,i,i,5.15*,-1.87,i,22.5%*,i,i
O=c1[nH][nH]c(-c2ccccc2O)c1C(C[N+](=O)[O-])c1ccc(Br)cc1 (stereo unspecified),i,i,i,14.5*,-2.94,i,32.0%*,35.5%*,19.5%*
SMILES,MrgX1 PAM,MrgX1 ag,RGS4 act,RGS4 block,Kir21 inh,MrgX1 antag,RGS4 block valid,M3R Ca ctr,RGS4 inh ctr2
CS(=O)(=O)c1ccc(C(=O)NCCN2C(=O)S/C(=C\c3cccnc3)C2=O)cc1[N+](=O)[O-],i,i,i,5.72*,-1.05,i,22.5%*,i,i
Cc1ccc(OC(C)C(=O)N2CCc3ccccc32)cc1 (stereo unspecified),i,i,i,i,0.56,i,.,.,.
O=C1CCCN1CCCNC(=S)Nc1ccc(Nc2ccccc2)cc1,i,i,i,i,-0.1,i,.,.,.
COc1cc2[nH]c3c(N4CCC(C(N)=O)CC4)ncnc3c2cc1OC,i,i,i,5.69*,-1.63,i,i,i,i
CCN(CC)C(=O)CSc1nnc([C@@H](NC(=O)OC(C)(C)C)C(C)C)o1,i,i,i,i,0.38,i,.,.,.
Cc1nnsc1C(=O)N/N=C/c1ccc2ccccc2c1O,i,i,i,i,-2.81,i,.,.,.
CCCn1c(-c2cccs2)nc2ccccc21,i,i,i,i,-0.43,i,.,.,.
CC1CCCC(C)N1C(=O)CSc1nnnn1-c1cccc2c1CCCC2 (stereo unspecified),i,i,i,i,-0.09,i,.,.,.
CCCc1c(C)c2cccc(C)c2[nH]c1=O,i,i,i,i,-0.07,i,.,.,.
CN(CCC#N)C(=O)COc1ccc(Br)cc1Cl,i,i,i,i,0.21,i,.,.,.
COc1ccccc1N1C(=O)S/C(=C\c2cccs2)C1=O,i,i,i,i,-0.01,i,.,.,.
